Reference: ChEMBL document CHEMBL4433221, “Novel Sustainable-by-Design HDAC Inhibitors for the Treatment of Alzheimer's Disease” (ACS Med Chem Lett, 2019)
The source made the active and inactive calls. No cut-off for these calls is given here.

Columns and labels:
[1] = biological target: Histone deacetylase (Mus musculus) (UniProt Q8VH37+Q9Z2V6+Q9Z2V5+O09106+Q8C2B3+P70288+O88895+Q91WA3+Q99N13+Q6NZM9+Q6P3E7); conditions: at 5 to 25 µM
[2] = biological target: T1, Histone deacetylase 7 (Homo sapiens) (UniProt Q8WUI4); experiment: Inhibition of human recombinant HDAC7 using fluorogenic trifluoroacetyl lysine as substrate at 10 uM by fluorescence method
T1 sequence (whole entry): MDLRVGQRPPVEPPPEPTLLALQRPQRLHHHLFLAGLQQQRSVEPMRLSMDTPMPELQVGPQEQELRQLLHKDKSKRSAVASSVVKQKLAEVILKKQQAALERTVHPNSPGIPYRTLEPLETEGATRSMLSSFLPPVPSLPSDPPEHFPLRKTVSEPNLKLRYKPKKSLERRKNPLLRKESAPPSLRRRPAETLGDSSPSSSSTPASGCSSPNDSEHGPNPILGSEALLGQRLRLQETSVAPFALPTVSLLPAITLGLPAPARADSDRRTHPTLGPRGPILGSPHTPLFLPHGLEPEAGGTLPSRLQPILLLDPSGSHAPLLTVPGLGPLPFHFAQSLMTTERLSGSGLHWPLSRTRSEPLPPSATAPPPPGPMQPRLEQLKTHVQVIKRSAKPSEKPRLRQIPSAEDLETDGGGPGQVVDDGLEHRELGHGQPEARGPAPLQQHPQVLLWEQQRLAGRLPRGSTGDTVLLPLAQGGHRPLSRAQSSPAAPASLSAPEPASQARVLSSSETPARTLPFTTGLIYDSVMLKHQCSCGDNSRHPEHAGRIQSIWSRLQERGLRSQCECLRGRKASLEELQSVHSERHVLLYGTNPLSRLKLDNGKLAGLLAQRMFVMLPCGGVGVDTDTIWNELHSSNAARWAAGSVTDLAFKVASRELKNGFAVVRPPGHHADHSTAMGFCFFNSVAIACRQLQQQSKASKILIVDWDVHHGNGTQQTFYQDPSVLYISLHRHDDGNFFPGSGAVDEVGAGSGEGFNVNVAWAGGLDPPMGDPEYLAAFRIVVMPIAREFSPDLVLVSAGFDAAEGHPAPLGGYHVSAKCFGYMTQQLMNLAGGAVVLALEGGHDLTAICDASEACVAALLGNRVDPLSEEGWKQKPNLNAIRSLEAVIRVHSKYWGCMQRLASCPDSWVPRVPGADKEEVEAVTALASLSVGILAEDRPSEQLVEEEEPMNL
Method in brief: (§1)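 Selectivity profile across HDAC isoforms 1–11 at a single concentration of 10 μM, run in duplicate.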

Histone deacetylase 1 = Histone deacetylase 1 (Homo sapiens, UniProt Q13547); experiment: Inhibition of human recombinant HDAC1 using fluorogenic peptide p53 residues 379-382 (RHKK(Ac)AMC) as residues at 10 uM by fluorescence method
Method in brief: as §1

[3] = biological target: T2, Polyamine deacetylase HDAC10 (Homo sapiens) (UniProt Q969S8); experiment: Inhibition of human recombinant HDAC10 using fluorogenic peptide p53 residues 379-382 (RHKK(Ac)AMC) as residues at 10 uM by fluorescence method
T2 sequence (whole entry): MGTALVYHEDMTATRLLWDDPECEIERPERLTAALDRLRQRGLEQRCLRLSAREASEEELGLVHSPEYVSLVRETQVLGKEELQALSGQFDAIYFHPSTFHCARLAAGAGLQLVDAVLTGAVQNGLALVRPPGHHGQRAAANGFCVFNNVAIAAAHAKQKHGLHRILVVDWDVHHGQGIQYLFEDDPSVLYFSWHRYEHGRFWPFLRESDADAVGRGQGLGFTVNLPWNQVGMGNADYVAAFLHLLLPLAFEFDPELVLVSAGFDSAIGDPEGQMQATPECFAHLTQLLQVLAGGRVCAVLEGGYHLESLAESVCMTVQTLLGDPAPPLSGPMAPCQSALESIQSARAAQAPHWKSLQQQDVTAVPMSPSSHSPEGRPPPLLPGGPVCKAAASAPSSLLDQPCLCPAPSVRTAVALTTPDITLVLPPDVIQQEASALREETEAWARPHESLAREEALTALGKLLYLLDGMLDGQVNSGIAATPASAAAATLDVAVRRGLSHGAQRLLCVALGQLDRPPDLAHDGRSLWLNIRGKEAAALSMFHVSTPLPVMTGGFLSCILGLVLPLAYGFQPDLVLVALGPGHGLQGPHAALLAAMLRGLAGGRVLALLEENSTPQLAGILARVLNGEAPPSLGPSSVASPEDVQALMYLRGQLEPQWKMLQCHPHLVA
Method in brief: as §1

[4] = biological target: T3, Histone deacetylase 11 (Homo sapiens) (UniProt Q96DB2); experiment: Inhibition of human recombinant HDAC11 using fluorogenic trifluoroacetyl lysine as substrate at 10 uM by fluorescence method
T3 sequence (whole entry): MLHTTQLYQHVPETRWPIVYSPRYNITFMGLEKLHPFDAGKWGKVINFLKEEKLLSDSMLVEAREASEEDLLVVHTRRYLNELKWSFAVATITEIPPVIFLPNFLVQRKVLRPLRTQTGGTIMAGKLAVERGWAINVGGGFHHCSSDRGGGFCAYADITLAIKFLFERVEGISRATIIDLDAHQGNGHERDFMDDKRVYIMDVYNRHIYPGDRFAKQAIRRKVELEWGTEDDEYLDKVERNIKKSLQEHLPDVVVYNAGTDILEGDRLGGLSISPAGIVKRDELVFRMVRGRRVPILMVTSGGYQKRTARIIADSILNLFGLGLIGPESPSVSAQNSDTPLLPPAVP
Method in brief: as §1

[5] = biological target: Histone deacetylase 2 (Homo sapiens) (UniProt Q92769); experiment: Inhibition of human recombinant HDAC2 using fluorogenic peptide p53 residues 379-382 (RHKK(Ac)AMC) as residues at 10 uM mins by fluorescence method
Method in brief: as §1

[6] = biological target: T4, Histone deacetylase 8 (Homo sapiens) (UniProt Q9BY41); experiment: Inhibition of human recombinant HDAC8 using fluorogenic peptide p53 residues 379-382 (RHK(Ac)K(Ac)AMC) as residues at 10 uM by fluorescence method
T4 sequence (whole entry): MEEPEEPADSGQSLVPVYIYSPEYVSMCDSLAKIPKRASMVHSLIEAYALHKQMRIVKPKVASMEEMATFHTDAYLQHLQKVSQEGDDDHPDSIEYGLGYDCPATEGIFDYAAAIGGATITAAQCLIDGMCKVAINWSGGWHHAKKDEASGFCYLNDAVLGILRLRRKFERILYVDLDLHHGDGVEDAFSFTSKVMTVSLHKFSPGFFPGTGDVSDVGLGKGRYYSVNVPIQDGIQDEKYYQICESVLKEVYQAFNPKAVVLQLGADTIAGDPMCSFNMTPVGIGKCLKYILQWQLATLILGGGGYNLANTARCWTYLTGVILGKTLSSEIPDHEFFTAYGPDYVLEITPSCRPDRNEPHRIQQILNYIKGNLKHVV
Method in brief: as §1

Histone deacetylase 2 (Homo sapiens), sequence (Q92769 whole entry, the tested form may be a part): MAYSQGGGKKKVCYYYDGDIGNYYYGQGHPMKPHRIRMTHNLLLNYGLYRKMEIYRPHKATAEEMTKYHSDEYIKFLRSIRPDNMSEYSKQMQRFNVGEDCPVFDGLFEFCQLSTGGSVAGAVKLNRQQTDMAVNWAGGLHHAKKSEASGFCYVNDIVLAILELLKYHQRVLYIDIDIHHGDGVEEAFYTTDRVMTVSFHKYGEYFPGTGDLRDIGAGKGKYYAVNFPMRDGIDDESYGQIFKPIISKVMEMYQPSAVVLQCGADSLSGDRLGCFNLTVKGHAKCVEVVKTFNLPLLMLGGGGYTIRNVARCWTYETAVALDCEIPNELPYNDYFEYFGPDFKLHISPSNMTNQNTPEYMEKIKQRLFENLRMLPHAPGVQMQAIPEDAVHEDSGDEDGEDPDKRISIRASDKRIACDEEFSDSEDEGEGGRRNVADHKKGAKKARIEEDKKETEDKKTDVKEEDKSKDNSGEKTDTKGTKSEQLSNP
Histone deacetylase 1, sequence (Q13547 whole entry, the tested form may be a part): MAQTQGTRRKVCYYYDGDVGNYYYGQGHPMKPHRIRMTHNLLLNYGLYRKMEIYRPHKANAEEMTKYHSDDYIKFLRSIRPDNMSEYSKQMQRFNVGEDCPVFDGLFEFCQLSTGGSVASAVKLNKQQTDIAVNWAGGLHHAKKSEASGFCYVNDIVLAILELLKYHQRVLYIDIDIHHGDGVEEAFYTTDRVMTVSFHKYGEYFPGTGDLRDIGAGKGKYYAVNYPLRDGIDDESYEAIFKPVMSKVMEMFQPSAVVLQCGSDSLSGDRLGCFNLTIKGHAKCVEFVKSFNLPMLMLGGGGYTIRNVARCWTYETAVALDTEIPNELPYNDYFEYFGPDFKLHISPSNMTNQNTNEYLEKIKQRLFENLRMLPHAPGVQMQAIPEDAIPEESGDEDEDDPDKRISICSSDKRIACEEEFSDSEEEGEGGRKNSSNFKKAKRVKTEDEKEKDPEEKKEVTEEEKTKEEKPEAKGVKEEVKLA

| Compound | inhibition [1] | inhibition [2] | inhibition (Histone deacetylase 1) | inhibition [3] | inhibition [4] | inhibition [5] | inhibition [6] |
| --- | --- | --- | --- | --- | --- | --- | --- |
| COc1cccc(CCCCCCCC(=O)NO)c1 | Active | inactive | Active | inactive | inactive | inactive | inactive |
| COC(=O)c1c(CCCCCCCC(=O)NO)cccc1OC | Active | inactive | Active | inactive | inactive | inactive | inactive |
